From ChEMBL document CHEMBL5042485 (J Med Chem, 2022)
Active and inactive are the calls of the source. The rule behind the calls is not given here.

Legend:
[1] = Lipophilicity, log D of compound; format: physicochemical; conditions: octanol/water
[2] = molecular target: CDK12/Cyclin K (Homo sapiens, UniProt Q9NYV4); test: Inhibition of CDK12/cyclin K (unknown origin) using 5-FAM-labeled peptide as substrate in presence of ATP by mobility shift assay; format: protein-complex assay
In short: (§1)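 Conditions by kinase: CDK2/cyclin E1 0.5 nM with 100 μM ATP; CDK9/cyclin T1 8 nM with 30 μM ATP; CDK12/cyclin K 50 nM with 30 μM ATP.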

[3] = Metabolic stability in mouse liver microsomes assessed as intrinsic clearance; format: ADME, Microsome; conditions: read-out: CLH
[4] = Unbound clearance in CD-1 mouse at 1 mg/kg, iv measured upto 24 hrs by LC-MS/MS analysis; format: ADME, organism-based; conditions: in vivo
In short: (§2)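 Male CD1 mice, three per group, dosed by tail-vein injection (1 mg/kg) or oral gavage (5 mg/kg). Saphenous blood was drawn at 0.25–24 h and plasma analysed by LC–MS/MS.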

[5] = molecular target: Cyclin-dependent kinase 2/cyclin E1 (Homo sapiens, UniProt P24941); test: Inhibition of CDK2/cyclin E1 (unknown origin) using 5-FAM-labeled peptide as substrate in presence of ATP by mobility shift assay; format: protein-complex assay; in short: as §1
[6] = tested on: HCC70; test: Antiproliferative activity against human HCC70 cells incubated for 72 hrs by Celltiter-glo assay; format: functional, cell-based; conditions: HCC70, 72 h
In short: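 HCC70 cells in log growth plated the day before, then incubated with compound for 72 h at ten concentrations from 4 to 0.000126 μM, duplicates per dose. Read-out was CellTiter-Glo 2.0 viability. Inhibition was calculated against the averaged DMSO signal on the same plate.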

[7] = Apparent permeability across apical to basolateral side in MDCK cells; format: ADME, cell-based, Canis lupus familiaris; conditions: dog
[8] = molecular target: Cyclin-dependent kinase 7/ cyclin H (Homo sapiens, UniProt P50613); test: Binding affinity to full length CDK7 (1 to 346 residues) /N-terminal TEV cleavable 6His tagged full length cyclinH (1 to 323 residues) (unknown origin) expressed in baculovirus infected Sf9 cells by Surface plasmon resonance assay
Cyclin-dependent kinase 7/ cyclin H, sequence (P51946 whole entry, the tested form may be a part): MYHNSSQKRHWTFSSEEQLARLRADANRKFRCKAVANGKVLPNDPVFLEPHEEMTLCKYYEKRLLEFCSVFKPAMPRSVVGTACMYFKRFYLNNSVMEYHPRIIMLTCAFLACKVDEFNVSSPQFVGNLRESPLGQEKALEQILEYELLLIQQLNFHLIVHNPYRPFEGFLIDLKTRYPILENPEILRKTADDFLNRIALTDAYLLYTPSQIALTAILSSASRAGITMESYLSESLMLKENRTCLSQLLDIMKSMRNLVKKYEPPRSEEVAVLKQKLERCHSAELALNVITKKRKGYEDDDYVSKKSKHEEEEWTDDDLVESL
Cyclin-dependent kinase 7/ cyclin H, sequence (P50613 whole entry, the tested form may be a part): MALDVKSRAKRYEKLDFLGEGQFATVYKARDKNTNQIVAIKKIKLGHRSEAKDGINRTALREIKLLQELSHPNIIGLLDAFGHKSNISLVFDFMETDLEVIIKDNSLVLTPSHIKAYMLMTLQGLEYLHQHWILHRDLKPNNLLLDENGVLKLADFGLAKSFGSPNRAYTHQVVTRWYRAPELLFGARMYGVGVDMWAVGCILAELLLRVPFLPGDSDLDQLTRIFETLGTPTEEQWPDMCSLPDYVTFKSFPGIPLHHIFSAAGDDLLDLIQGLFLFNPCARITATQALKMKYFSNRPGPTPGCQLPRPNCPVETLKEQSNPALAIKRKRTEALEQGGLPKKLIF
In short: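 SPR on CDK7/cyclin H dimer, amine-coupled to a CM5 chip at 200–400 RU, with reference flow cells subtracted. Titration was 9-step 2-fold from 20 nM in HEPES pH 7.5, 150 mM NaCl, 0.05% P20, with 70 s contact and 300 s dissociation. Slow off-rate binders were rerun 4-step 3-fold from 10 nM with 1800 s dissociation.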

[9] = Oral bioavailability in CD-1 mouse 5 mg/kg measured upto 24 hrs by LC-MS/MS analysis; format: ADME, organism-based; conditions: in vivo; in short: as §2
[10] = molecular target: CDK9/cyclin T1 (Homo sapiens, UniProt P50750); test: Inhibition of CDK9/cyclin T1 (unknown origin) using 5-FAM-labeled peptide as substrate in presence of ATP by mobility shift assay; format: protein-complex assay; in short: as §1
CDK9/cyclin T1, sequence (O60563 whole entry): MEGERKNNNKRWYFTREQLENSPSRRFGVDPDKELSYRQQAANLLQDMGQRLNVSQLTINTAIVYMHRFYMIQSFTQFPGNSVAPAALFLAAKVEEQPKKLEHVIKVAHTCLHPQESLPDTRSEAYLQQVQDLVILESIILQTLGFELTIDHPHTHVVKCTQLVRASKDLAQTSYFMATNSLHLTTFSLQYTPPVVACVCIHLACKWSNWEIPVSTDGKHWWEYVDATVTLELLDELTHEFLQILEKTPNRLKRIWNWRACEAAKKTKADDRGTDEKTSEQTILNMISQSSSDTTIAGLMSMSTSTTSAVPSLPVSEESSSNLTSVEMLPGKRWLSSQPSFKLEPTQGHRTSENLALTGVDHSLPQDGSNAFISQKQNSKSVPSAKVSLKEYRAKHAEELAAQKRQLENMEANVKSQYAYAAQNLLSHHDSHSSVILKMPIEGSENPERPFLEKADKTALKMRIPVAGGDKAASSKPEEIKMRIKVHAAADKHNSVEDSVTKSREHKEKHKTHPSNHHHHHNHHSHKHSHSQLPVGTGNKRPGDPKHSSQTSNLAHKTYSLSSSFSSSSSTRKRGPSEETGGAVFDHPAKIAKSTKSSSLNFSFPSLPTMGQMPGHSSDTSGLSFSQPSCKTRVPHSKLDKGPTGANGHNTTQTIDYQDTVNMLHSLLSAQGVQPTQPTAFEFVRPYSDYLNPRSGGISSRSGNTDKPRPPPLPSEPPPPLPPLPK
CDK9/cyclin T1, sequence (P50750 whole entry): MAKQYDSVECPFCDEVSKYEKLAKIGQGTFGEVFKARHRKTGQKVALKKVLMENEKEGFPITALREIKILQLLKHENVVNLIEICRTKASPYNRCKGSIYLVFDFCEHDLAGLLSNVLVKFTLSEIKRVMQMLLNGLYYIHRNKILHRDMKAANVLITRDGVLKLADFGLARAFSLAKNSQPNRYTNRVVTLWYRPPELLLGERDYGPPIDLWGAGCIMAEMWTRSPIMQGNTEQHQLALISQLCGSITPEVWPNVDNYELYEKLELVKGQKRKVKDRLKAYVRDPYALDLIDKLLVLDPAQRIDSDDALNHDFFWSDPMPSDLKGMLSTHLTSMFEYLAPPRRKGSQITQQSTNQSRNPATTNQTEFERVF

[11] = tested on: HCC70; test: Antitumour activity against human HCC70 cells xenografted in BALB/c mouse assessed as tumour growth inhibition at 4 mg/kg, po bid for 21 days measured after 7 days post treatment by vernier caliper method; format: functional, organism-based; conditions: time 28.0 day
In short: (§3)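 Female Balb/c nude mice, 6–8 weeks old, implanted subcutaneously with HCC70 cells. At 150–200 mm3 tumours, mice were randomized, 10 per arm. Dosing was by oral gavage for 21 days, then a 7-day observation period: 2 mg/kg QD, or 2.5 or 4 mg/kg BID. Tumour volume was measured by caliper and body weight recorded twice weekly. TGI was calculated from tumour volumes.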

[12] = tested on: HCC70; test: Antitumour activity against human HCC70 cells xenografted in po dosed BALB/c mouse assessed as tumour growth inhibition administered twice daily for 21 days measured after 7 days post treatment by vernier caliper method; format: functional, organism-based; conditions: dose 2.5-4 mg/kg, time 28.0 day; in short: as §3

CDK12/Cyclin K, sequence (O75909 whole entry): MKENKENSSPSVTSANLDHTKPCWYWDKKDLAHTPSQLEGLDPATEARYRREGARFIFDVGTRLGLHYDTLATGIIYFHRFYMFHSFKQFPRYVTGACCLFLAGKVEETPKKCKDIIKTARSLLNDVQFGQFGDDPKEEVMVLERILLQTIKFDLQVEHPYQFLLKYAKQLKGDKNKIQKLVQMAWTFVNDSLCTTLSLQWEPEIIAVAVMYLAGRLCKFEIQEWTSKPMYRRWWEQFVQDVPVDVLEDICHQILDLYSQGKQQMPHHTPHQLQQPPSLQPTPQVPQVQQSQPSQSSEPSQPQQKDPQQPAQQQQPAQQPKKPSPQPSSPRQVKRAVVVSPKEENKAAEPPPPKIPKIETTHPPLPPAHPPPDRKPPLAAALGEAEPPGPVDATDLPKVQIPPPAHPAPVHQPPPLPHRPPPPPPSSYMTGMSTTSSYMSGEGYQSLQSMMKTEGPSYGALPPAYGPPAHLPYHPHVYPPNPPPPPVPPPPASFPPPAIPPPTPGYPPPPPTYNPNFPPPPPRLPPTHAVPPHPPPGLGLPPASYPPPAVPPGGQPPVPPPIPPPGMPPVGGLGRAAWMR
CDK12/Cyclin K, sequence (Q9NYV4 whole entry): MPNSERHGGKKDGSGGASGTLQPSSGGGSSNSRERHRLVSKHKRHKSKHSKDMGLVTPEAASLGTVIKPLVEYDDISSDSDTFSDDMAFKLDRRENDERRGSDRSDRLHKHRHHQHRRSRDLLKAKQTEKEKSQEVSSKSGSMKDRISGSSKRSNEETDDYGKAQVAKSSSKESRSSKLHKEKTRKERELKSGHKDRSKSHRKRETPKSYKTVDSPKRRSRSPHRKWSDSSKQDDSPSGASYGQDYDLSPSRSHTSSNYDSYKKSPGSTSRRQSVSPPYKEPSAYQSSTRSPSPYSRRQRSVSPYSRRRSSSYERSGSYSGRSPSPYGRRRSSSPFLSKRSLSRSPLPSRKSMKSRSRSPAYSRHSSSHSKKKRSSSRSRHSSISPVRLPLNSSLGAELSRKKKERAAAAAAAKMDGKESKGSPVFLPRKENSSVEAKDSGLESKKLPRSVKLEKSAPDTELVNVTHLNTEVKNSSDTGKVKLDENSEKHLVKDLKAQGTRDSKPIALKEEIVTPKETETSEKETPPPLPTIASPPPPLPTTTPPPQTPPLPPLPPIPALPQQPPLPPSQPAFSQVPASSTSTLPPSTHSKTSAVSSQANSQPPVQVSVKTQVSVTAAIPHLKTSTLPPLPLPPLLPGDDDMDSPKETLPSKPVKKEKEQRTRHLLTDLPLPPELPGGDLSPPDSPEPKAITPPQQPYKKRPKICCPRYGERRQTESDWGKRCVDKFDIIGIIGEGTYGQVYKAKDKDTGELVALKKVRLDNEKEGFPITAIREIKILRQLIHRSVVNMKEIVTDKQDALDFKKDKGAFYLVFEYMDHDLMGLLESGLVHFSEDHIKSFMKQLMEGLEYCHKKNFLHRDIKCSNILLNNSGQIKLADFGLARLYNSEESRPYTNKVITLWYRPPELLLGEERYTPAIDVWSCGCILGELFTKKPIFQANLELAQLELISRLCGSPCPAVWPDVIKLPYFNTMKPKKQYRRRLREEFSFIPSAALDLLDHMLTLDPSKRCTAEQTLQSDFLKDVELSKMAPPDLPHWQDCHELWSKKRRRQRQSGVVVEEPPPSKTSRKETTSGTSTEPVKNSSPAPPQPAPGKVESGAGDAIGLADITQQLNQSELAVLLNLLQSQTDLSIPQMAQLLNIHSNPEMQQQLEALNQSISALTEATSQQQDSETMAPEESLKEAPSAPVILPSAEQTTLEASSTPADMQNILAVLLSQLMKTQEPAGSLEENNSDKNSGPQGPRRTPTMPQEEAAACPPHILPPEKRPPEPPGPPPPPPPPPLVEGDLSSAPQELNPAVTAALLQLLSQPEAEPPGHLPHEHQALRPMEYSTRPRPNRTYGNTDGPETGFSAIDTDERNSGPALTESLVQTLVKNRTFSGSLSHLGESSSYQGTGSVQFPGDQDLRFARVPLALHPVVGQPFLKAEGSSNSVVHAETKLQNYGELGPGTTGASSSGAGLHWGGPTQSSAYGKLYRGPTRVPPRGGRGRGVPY

Row | SMILES | logD [1] | IC50 [2] | CLint scaled [3] | CL free [4] | IC50 [5] | Papp A→B [7] | Kd [8] | bioavailability [9] | IC50 [10] | EC50 [6] | Activity [11] | Activity [12]
1 | CC1(C)CNC[C@@H](Nc2ncc(C(F)(F)F)c(-c3c[nH]c4c(P(C)(C)=O)c(C#N)ccc34)n2)C1 | 2.7 | 156 nM | 164 mL/min/kg | 597 mL/min/kg | 771 nM | 3.32 ×10⁻⁶ cm/s | 0.06 nM | 28% | 572 nM | 1 nM |  | 
2 | Clc1cnc(N[C@H]2CCCNC2)nc1-c1c[nH]c2ccccc12 | 1.78 | 29 nM | 109 mL/min/kg | 457 mL/min/kg | 102 nM | 5.26 ×10⁻⁶ cm/s | 0.33 nM | 39% | 23 nM | 40 nM |  | 
3 | CCc1cnc(N[C@H]2CCCNC2)nc1-c1c[nH]c2c(S(C)(=O)=O)c(C#N)ccc12 | 0.49 | 215 nM | 89 mL/min/kg | 394 mL/min/kg | 1640 nM | 1.12 ×10⁻⁶ cm/s | 0.15 nM |  | 907 nM | 287 nM |  | 
4 | CCc1cnc(N[C@H]2CCCNC2)nc1-c1c[nH]c2ccccc12 | 1.29 | 135 nM | 107 mL/min/kg | 473 mL/min/kg | 923 nM | 0.49 ×10⁻⁶ cm/s | 0.4 nM | 2% | 430 nM | 230 nM |  | 
5 | CC1(C)CNC[C@@H](Nc2ncc(C(F)(F)F)c(-c3c[nH]c4ccccc34)n2)C1 | 3.07 | 36 nM | 120 mL/min/kg | 1477 mL/min/kg | 52 nM |  | 0.21 nM | 40% | 41 nM |  |  | 
6 | CS(=O)(=O)c1ccc2c(-c3nc(N[C@H]4CCCNC4)ncc3C(F)(F)F)c[nH]c2c1 | 1.31 | 69 nM | < 38 mL/min/kg | 729 mL/min/kg | 299 nM | 0.86 ×10⁻⁶ cm/s | 0.1 nM |  | 133 nM | 89 nM |  | 
7 | CC1(C)CC[C@H](Nc2ncc(C(F)(F)F)c(-c3c[nH]c4ccccc34)n2)CN1 | 2.48 | 95 nM | 116 mL/min/kg |  | 128 nM |  | 0.34 nM |  | 71 nM |  |  | 
8 | CS(=O)(=O)c1cccc2c(-c3nc(N[C@H]4CCCNC4)ncc3C(F)(F)F)c[nH]c12 | 1.33 | 15 nM | < 38 mL/min/kg | 309 mL/min/kg | 78 nM | 3.28 ×10⁻⁶ cm/s | 0.07 nM | 49% | 32 nM | 14 nM |  | 

Further lines, with some results ahead:

Row | logD [1] | IC50 [2] | CLint scaled [3] | CL free [4] | IC50 [5] | Papp A→B [7] | Kd [8] | bioavailability [9] | IC50 [10] | SMILES | EC50 [6] | Activity [11] | Activity [12]
9 | 2.02 | 24 nM | 127 mL/min/kg | 568 mL/min/kg | 42 nM | 11.1 ×10⁻⁶ cm/s | 0.15 nM | 100% | 21 nM | FC(F)(F)c1cnc(N[C@H]2CCCNC2)nc1-c1c[nH]c2ccccc12 | 11 nM |  | 
10 | 2.6 | 75 nM | < 38 mL/min/kg | 712 mL/min/kg | 189 nM | 4.62 ×10⁻⁶ cm/s | 0.03 nM | 36% | 90 nM | Cc1noc(C)c1-c1ccc2c(-c3nc(N[C@H]4CCCNC4)ncc3C(F)(F)F)c[nH]c2n1.Cl | 9 nM | Active | Dose-Dependent Effect
11 | 0.78 | 102 nM | < 38 mL/min/kg | 73 mL/min/kg | 414 nM | 1.02 ×10⁻⁶ cm/s | 0.08 nM | 3% | 286 nM | CP(C)(=O)c1cccc2c(-c3nc(N[C@H]4CCCNC4)ncc3C(F)(F)F)c[nH]c12 | 0.2 nM |  | 
12 | 2.28 | 60 nM | 62 mL/min/kg | 656 mL/min/kg | 347 nM | 4.63 ×10⁻⁶ cm/s | 0.09 nM | 43% | 86 nM | N#Cc1ccc2c(-c3nc(N[C@H]4CCCNC4)ncc3C(F)(F)F)c[nH]c2c1 | 36 nM |  | 
13 | 1.05 | 33 nM | < 38 mL/min/kg | 368 mL/min/kg | 284 nM | 1.86 ×10⁻⁶ cm/s | 0.08 nM | 5% | 60 nM | CS(=O)(=O)c1c(C#N)ccc2c(-c3nc(N[C@H]4CCCNC4)ncc3C(F)(F)F)c[nH]c12 | 15 nM |  | 
14 | 2.71 | 112 nM | 150 mL/min/kg | 514 mL/min/kg | 460 nM | 1.63 ×10⁻⁶ cm/s | 0.1 nM | 16% | 138 nM | Cc1noc(C)c1-c1ccc2c(-c3nc(N[C@H]4CCCNC4)ncc3C(F)(F)F)c[nH]c2c1 |  |  | 
